Measurements: publication PMC11410293 (Journal of hepatology, 2022)

What was measured:
HuCCT-1 reporter cells = assay: luminescent reporter of TEAD-dependent transcription; type: cell-based
[1] = test system: CCA patient-derived xenografts; conditions: cited from earlier work
cells from PDX283 = assay: viability of cells isolated from PDX283 tumor, in vitro; type: cell-based, human; conditions: concentrations up to 16 μM
PDX283 tumors [2] = assay: PDX283 xenograft tumor growth; type: in vivo, NOD/SCID mice; conditions: 1 mg/kg/mouse intraperitoneal 3 times per week for 3 weeks
In short: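 Female NOD/SCID mice aged 6–8 weeks carried flank implants of the human CCA tumor. Dosing began once tumors were palpable (>25 mm³). Tumor growth was followed.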

PDX283 tumors [3] = assay: pharmacodynamics in PDX283 tumors; type: in vivo, NOD/SCID mice; conditions: CA3-treated mice, qRT-PCR

## Verteporfin
HuCCT-1 reporter cells
  global TEAD-dependent transcription: decreased

## Cc1nc(Nc2ncc(C(=O)Nc3c(C)cccc3Cl)s2)cc(N2CCN(CCO)CC2)n1 [dasatinib]
[1]
  in vivo growth of CCA patient-derived xenografts: inhibited

## CCN1C(=O)N(c2c(F)c(OC)cc(OC)c2F)Cc2cnc3[nH]c(CN4CCOCC4)cc3c21 [pemigatinib]
Cells from PDX283
  sensitivity of PDX283 cells: resistance

## O=S(=O)(c1ccc2c(c1)C(=NO)c1cc(S(=O)(=O)N3CCCCC3)ccc1-2)N1CCCCC1 [CA3]
PDX283 tumors [2]
  growth of PDX283 tumors: significantly decreased
PDX283 tumors [3]
  YAP target gene expression in tumors: Inhibition
